The results in this text go back to ChEMBL document CHEMBL1145303, “The development of novel C-2, C-8, and N-9 trisubstituted purines as inhibitors of TNF-alpha production” (Bioorg Med Chem Lett, 2006).

The subject of one series is THP-1. Nature of the series: Inhibition of LPS-stimulated TNFalpha production in THP1 cells. The class given is functional, cell-based. The conditions noted are these: Homo sapiens. The gist of the method:
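Human monocytic THP-1 cells, 2.0 · 10⁵/well, cultured in duplicate, preincubated 15 min with or without a range of inhibitor concentrations. TNF-α release then stimulated with LPS at 2 µg/ml. Secreted TNF-α measured by ELISA 4 h after stimulation. Cell viability after the 4 h incubation checked by MTS assay.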

A short description of series [1]: Metabolic stability in Sprague-Dawley rat liver microsomes assessed as percent loss after 4 hrs. Conditions: hepatocytes, in the assay text read “hepatocytes” for “liver microsomes”, read-out: Activity. The class given is ADME, Microsome. In a few lines: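 Plated Sprague–Dawley rat hepatocytes, not microsomes, with matrigel blank plates. Test compound incubated at 37 °C in triplicate, sampled at 0, 2 and 4 h. Samples pooled after incubation into a multi-compound set, internal standard added, reverse-phase LC/MS/MS. The compound/internal-standard area ratio at 4 h divided by the 0 h ratio gives percent loss.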

Series [2] can be described thus: Bioavailability in rat. In kind it is ADME, organism-based. Conditions: in vivo.
Series [3] is described as follows: Half life in rat. In kind it is ADME, organism-based. The conditions noted are these: in vivo.

Bounds are passed on as bounds.

With `CCn1c(Nc2ccccc2OC)nc2cnc(Oc3c(F)cccc3F)nc21`, the IC50 (commonly the midpoint of a concentration-inhibition curve) in the series with THP-1 is 2.05 µM.

In the series on THP-1, `CCn1c(Nc2ccc(C)cc2Cl)nc2cnc(Oc3c(F)cccc3F)nc21` yielded a half-inhibitory concentration (IC50) of 0.273 µM.

With `CCn1c(Nc2ccccc2O)nc2cnc(Oc3c(F)cccc3F)nc21`, the IC50 with THP-1 came to 0.906 µM.

`CC(C)n1c(Nc2ccccc2Cl)nc2cnc(Nc3c(F)cccc3F)nc21` gave an IC50 with THP-1 of 0.63 µM.

In turn, `CCn1c(C(=O)c2ccccc2Cl)nc2cnc(Oc3c(F)cccc3F)nc21` registered an IC50 in the series on THP-1 of 0.004 µM. The metabolised at 4 h in series [1] was 82%.

As to `Cn1c(NC(=O)c2ccccc2Cl)nc2cnc(NC3CCOCC3)nc21`, the IC50 in the series with THP-1 is > 10 µM.

As to `CCn1c(Sc2ccccc2Cl)nc2cnc(Oc3c(F)cccc3F)nc21`, in the series on THP-1, inhibition was half-maximal at 0.014 µM (IC50). In addition, the metabolised at 4 h in series [1] amounted to 75%.

With `CCn1c(Nc2ccccc2C)nc2cnc(Oc3c(F)cccc3F)nc21`, the bioavailability – broadly, dose-corrected exposure relative to a reference, in per cent – in series [2] came to 9%. Besides, the half-life (in general, the time in which the quantity being followed falls by half) in series [3] was 1.5 h. In the series on THP-1, the IC50 was found to be 0.048 µM. The metabolised at 4 h in series [1] is 56%.

Compound `Cn1c(Nc2ccccc2Cl)nc2cnc(Nc3c(F)cccc3F)nc21` gave an IC50 in the series on THP-1 of 1.54 µM.

Take `CCn1c([S+]([O-])c2ccccc2Cl)nc2cnc(Oc3c(F)cccc3F)nc21` (configuration not stated): in the series with THP-1, the IC50 is > 1 µM.

On to `Cn1c(Nc2ccccc2Cl)nc2cnc(Nc3ccc(F)cc3F)nc21`, for which, in the series with THP-1, the 50% inhibitory concentration (IC50) stood at 6.56 µM.

Compound `CCn1c(Nc2cccc(Cl)c2Cl)nc2cnc(Oc3c(F)cccc3F)nc21` came in with an IC50 in the series on THP-1 of 0.3 µM.

`CCn1c(C(=O)c2ccccc2F)nc2cnc(Oc3c(F)cccc3F)nc21` came in with an IC50 in the series with THP-1 of 0.207 µM.

`CCn1c(Nc2ccccc2N)nc2cnc(Oc3c(F)cccc3F)nc21` showed an IC50 in the series with THP-1 of 0.473 µM.

On to `Cn1c(Nc2ccccc2Cl)nc2cnc(NC3CCOCC3)nc21`, for which the IC50 with THP-1 stood at 6.58 µM.

On to `C[C@H](Nc1ncc2nc(NCc3ccccc3Cl)n(C)c2n1)C(C)(C)O`, for which, in the series on THP-1, the IC50 was > 10 µM.

In the series on THP-1, `CCn1c(Nc2ccccc2Cl)nc2cnc(Nc3ccccc3F)nc21` came in with an IC50 of 2.11 µM.

Turning to `Cn1c(Nc2ccccc2Cl)nc2cnc(Nc3ccccc3F)nc21`, inhibition in the series with THP-1 was half-maximal at 10 µM (IC50).

In the case of `CCn1c(C(O)c2ccccc2Cl)nc2cnc(Oc3c(F)cccc3F)nc21` (configuration not stated), the IC50 with THP-1 is 0.169 µM.

The compound `CC(C)n1c(C(=O)c2ccccc2Cl)nc2cnc(Oc3c(F)cccc3F)nc21` gave an IC50 with THP-1 of 0.65 µM.

In turn, `CCn1c(Nc2c(Cl)cccc2Cl)nc2cnc(Oc3c(F)cccc3F)nc21` yielded an IC50 in the series with THP-1 of 0.1 µM.

`C[C@H](Nc1ncc2nc(NCCc3ccccc3Cl)n(C)c2n1)C(C)(C)O`: in the series with THP-1, the IC50 is > 10 µM.

In the series with THP-1, `CCn1c(Oc2ccccc2Cl)nc2cnc(Oc3c(F)cccc3F)nc21` had an IC50 of 0.086 µM.

For the compound `CCn1c(Nc2ccccc2F)nc2cnc(Oc3c(F)cccc3F)nc21`, the half-maximal inhibitory concentration (IC50) in the series with THP-1 is 0.035 µM. Moreover, the metabolised at 4 h in series [1] came to 65%.

`CC(C)n1c(Nc2ccccc2F)nc2cnc(Oc3c(F)cccc3F)nc21` displayed a bioavailability in series [2] of 9%. In series [3], this compound had a half-life of 1.5 h. The half-maximal inhibitory concentration (IC50) with THP-1 was determined as 0.004 µM. In addition, in series [1], the metabolised at 4 h stood at 61%.

In turn, `CCn1c(Nc2ccccc2Cl)nc2cnc(Oc3c(F)cccc3F)nc21` gave an IC50 in the series on THP-1 of 0.069 µM.

Turning to `CC(C)(C)n1c(Nc2ccccc2Cl)nc2cnc(Nc3c(F)cccc3F)nc21`, the half-inhibitory concentration (IC50) in the series on THP-1 was > 1 µM.

On to `CCCCn1c(Nc2ccccc2Cl)nc2cnc(Nc3c(F)cccc3F)nc21`, for which half-maximal inhibition with THP-1 (IC50) required 0.798 µM.

On to `Fc1cccc(F)c1Nc1ncc2nc(Nc3ccccc3Cl)n(C3CC3)c2n1`, for which the IC50 in the series on THP-1 was > 1 µM.

On to `CCn1c(Nc2ccc(F)cc2Cl)nc2cnc(Oc3c(F)cccc3F)nc21`, for which the IC50 in the series with THP-1 turned out to be 0.237 µM.

`CCn1c(Nc2ccccc2Cl)nc2cnc(Nc3c(F)cccc3F)nc21`: in the series on THP-1, half-maximal inhibition (IC50) required 0.542 µM.

In the series on THP-1, `C[C@H](Nc1ncc2nc(Nc3ccccc3Cl)n(C)c2n1)C(C)(C)O` gave an IC50 of 3.17 µM.

As to `O=c1ncn2nc(Sc3ccc(F)cc3F)ccc2c1-c1c(Cl)cccc1Cl` [NEFLAMAPIMOD], in the series with THP-1, half-maximal inhibition (IC50) required 0.056 µM.
